Common to all, as to type: functional
For test [1], the system named is Candida albicans. The test can be described thus: Antifungal activity against Candida albicans ATCC 10231 assessed as growth inhibition at 62.5 ug/ml after 48 hrs by broth microdilution method. As to conditions: ATCC 10231, 48 h. Put shortly: (§1)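 CLSI M27-A3 broth microdilution in RPMI-1640. Compound stocks were made in DMSO (final at most 1%) and tested at final levels of 250 to 0.98. Inoculum was 1–5 × 10^3 CFU/mL, incubated 48 h at 30 °C in a moist, dark chamber. Growth and sterility control wells were included.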

Test [2] deals with Candida albicans. The test can be described thus: Antifungal activity against Candida albicans ATCC 10231 assessed as growth inhibition at 125 ug/ml after 48 hrs by broth microdilution method. As to conditions: ATCC 10231, 48 h. The method in brief: as §1
(In general: Broth dilution looks for growth in wells or tubes with falling amounts of substance.)

In test [3] the test system is Candida albicans. The test can be described thus: Antifungal activity against Candida albicans ATCC 10231 assessed as growth inhibition at 250 ug/ml after 48 hrs by broth microdilution method. As to conditions: ATCC 10231, 48 h. Put shortly:
as §1

Test [4] has as its system Candida albicans. The test can be described thus: Antifungal activity against Candida albicans ATCC 10231 assessed as growth inhibition at 31.25 ug/ml after 48 hrs by broth microdilution method. As to conditions: ATCC 10231, 48 h. Put shortly: as §1
Test [5] has as its system Cryptococcus neoformans. The test can be described thus: Antifungal activity against Cryptococcus neoformans ATCC 32264 assessed as growth inhibition at 250 ug/ml after 48 hrs by broth microdilution method. As to conditions: ATCC 32264, 48 h. The method in brief: as §1
Test [6] concerns Candida albicans. The test can be described thus: Antifungal activity against Candida albicans ATCC 10231 assessed as growth inhibition at 15.62 ug/ml after 48 hrs by broth microdilution method. The note with it: ATCC 10231, 48 h. The method in brief: as §1
Test [7] deals with Cryptococcus neoformans. The test can be described thus: Antifungal activity against Cryptococcus neoformans ATCC 32264 assessed as growth inhibition at 125 ug/ml after 48 hrs by broth microdilution method. The note with it: ATCC 32264, 48 h. The method in brief:
as §1

Test [8] has as its system Cryptococcus neoformans. The test can be described thus: Antifungal activity against Cryptococcus neoformans ATCC 32264 assessed as growth inhibition at 15.62 ug/ml after 48 hrs by broth microdilution method. The note with it: ATCC 32264, 48 h. Put shortly: as §1
The subject of test [9] is Candida albicans. The test can be described thus: Antifungal activity against Candida albicans ATCC 10231 assessed as growth inhibition at 7.81 ug/ml after 48 hrs by broth microdilution method. The note with it: ATCC 10231, 48 h. Put shortly:
as §1

The subject of test [10] is Cryptococcus neoformans. Put plainly: Antifungal activity against Cryptococcus neoformans ATCC 32264 assessed as growth inhibition at 7.81 ug/ml after 48 hrs by broth microdilution method. As to conditions: ATCC 32264, 48 h. The method in brief:
as §1

Test [11] deals with Cryptococcus neoformans. Put plainly: Antifungal activity against Cryptococcus neoformans ATCC 32264 assessed as growth inhibition at 3.9 ug/ml after 48 hrs by broth microdilution method. As to conditions: ATCC 32264, 48 h. Put shortly: as §1
The test system of test [12] is Candida albicans. Put plainly: Antifungal activity against Candida albicans ATCC 10231 assessed as growth inhibition at 3.9 ug/ml after 48 hrs by broth microdilution method. The note with it: ATCC 10231, 48 h. Put shortly:
as §1

Test [13] concerns Cryptococcus neoformans. Put plainly: Antifungal activity against Cryptococcus neoformans ATCC 32264 assessed as growth inhibition at 31.25 ug/ml after 48 hrs by broth microdilution method. The note with it: ATCC 32264, 48 h. The method in brief:
as §1

The test system of test [14] is Cryptococcus neoformans. Put plainly: Antifungal activity against Cryptococcus neoformans ATCC 32264 assessed as growth inhibition at 62.5 ug/ml after 48 hrs by broth microdilution method. As to conditions: ATCC 32264, 48 h. Put shortly: as §1
The test system of test [15] is Cryptococcus neoformans. The test can be described thus: Antifungal activity against Cryptococcus neoformans IM 031631 clinical isolate after 48 hrs by broth microdilution method. The note with it: IM 031631, 48 h, read-out: MIC100. Put shortly: (§2)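 Clinical isolates from the Malbrán Institute were grown on Sabouraud-chloramphenicol agar for 48 h at 30 °C, kept on Sabouraud-dextrose agar and subcultured every 15 days. M27-A3 RPMI-1640 microdilution used 1–5 × 10^3 CFU/mL, 48 h at 30 °C, OD405 read, triplicate. Endpoints MIC100, MIC80 and MIC50 were taken from % inhibition dose-response curves.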

In test [16] the test system is Cryptococcus neoformans. Put plainly: Antifungal activity against Cryptococcus neoformans ATCC 32264 after 48 hrs by broth microdilution method. As to conditions: ATCC 32264, 48 h, read-out: MIC100.
For test [17], the system named is Cryptococcus neoformans. The test can be described thus: Antifungal activity against Cryptococcus neoformans IM 042074 clinical isolate after 48 hrs by broth microdilution method. As to conditions: IM 042074, 48 h, read-out: MIC100. The method in brief: as §2
Test [18] concerns Cryptococcus neoformans. Put plainly: Antifungal activity against Cryptococcus neoformans IM 983036 clinical isolate after 48 hrs by broth microdilution method. The note with it: IM 983036, 48 h, read-out: MIC100. The method in brief: as §2
For test [19], the system named is Cryptococcus neoformans. The test can be described thus: Antifungal activity against Cryptococcus neoformans IM 983040 clinical isolate after 48 hrs by broth microdilution method. The note with it: IM 983040, 48 h, read-out: MIC100. The method in brief: as §2
In test [20] the test system is Cryptococcus neoformans. The test can be described thus: Antifungal activity against Cryptococcus neoformans IM 961951 clinical isolate after 48 hrs by broth microdilution method. As to conditions: IM 961951, 48 h, read-out: MIC100. Put shortly:
as §2

Test [21] has as its system Cryptococcus neoformans. Put plainly: Antifungal activity against Cryptococcus neoformans IM 972724 clinical isolate after 48 hrs by broth microdilution method. As to conditions: IM 972724, 48 h, read-out: MIC100. Put shortly: as §2
In test [22] the test system is Cryptococcus neoformans. Put plainly: Antifungal activity against Cryptococcus neoformans IM 972751 clinical isolate after 48 hrs by broth microdilution method. The note with it: IM 972751, 48 h, read-out: MIC100. The method in brief: as §2

Values after ≈ are worked out from the molar mass of the structure shown.

Usually inhibition stands for the percentage by which the read-out fell short of the control. As for `Cc1ccc(C2=Nc3c(N)nc(N)nc3NC(c3sc(Cl)nc3Cl)C2)cc1` (stereo not given), the inhibition at 62.5 µg/mL came to 13.5% in the test on Candida albicans [1] and 9.2% in the test on Cryptococcus neoformans [14]. For the same compound, the inhibition at 125 µg/mL in the test with Candida albicans [2] was determined as 21.3%; in the test with Cryptococcus neoformans [7], 18.3%. Further, the inhibition at 250 µg/mL in the test on Candida albicans [3] worked out at 55.5%; in the test on Cryptococcus neoformans [5], 59.1%. In addition, the values for the inhibition at 31.25 µg/mL in the test on Candida albicans [4] and in the test with Cryptococcus neoformans [13] were 8.7% and 6.47%, respectively. Also, the inhibition at 15.62 µg/mL worked out at 1.41% with Candida albicans [6] and 4.57% in the test with Cryptococcus neoformans [8]. Further, the inhibition at 7.81 µg/mL in the test with Candida albicans [9] came out at 0%; in the test on Cryptococcus neoformans [10], 0.93%. The inhibition at 3.9 µg/mL in the test with Cryptococcus neoformans [11] and in the test with Candida albicans [12] was 0% throughout.
In the case of `COc1ccc(C2=Nc3c(N)nc(N)nc3NC(c3sc(Cl)nc3Cl)C2)cc1` (stereo not given), the figures for the inhibition at 62.5 µg/mL with Candida albicans [1] and with Cryptococcus neoformans [14] were 23.2% and 23.1%, respectively. Moreover, the inhibition at 125 µg/mL is 54.6% with Candida albicans [2] and 46.9% in the test on Cryptococcus neoformans [7]. For the same compound, the inhibition at 250 µg/mL came out at 62.6% in the test on Candida albicans [3] and 77.1% with Cryptococcus neoformans [5]. In addition, the inhibition at 31.25 µg/mL in the test on Candida albicans [4] worked out at 21.2%; in the test on Cryptococcus neoformans [13] it was 13.2%. The values for the inhibition at 15.62 µg/mL in the test with Candida albicans [6] and in the test with Cryptococcus neoformans [8] were 15.7% and 7.79%, respectively. Besides, the inhibition at 7.81 µg/mL in the test with Candida albicans [9] amounted to 12.4%; in the test with Cryptococcus neoformans [10], 6.04%. Also, the inhibition at 3.9 µg/mL in the test on Cryptococcus neoformans [11] came to 0%; in the test on Candida albicans [12], 10.4%.
`COc1cc(C2=Nc3c(N)nc(N)nc3NC(c3sc(Cl)nc3Cl)C2)cc(OC)c1OC` (stereo not given): the inhibition at 62.5 µg/mL in the test with Candida albicans [1] was determined as 7.26%; in the test with Cryptococcus neoformans [14], 9.28%. Besides, the inhibition at 125 µg/mL turned out to be 10.5% with Candida albicans [2] and 27.2% in the test on Cryptococcus neoformans [7]. Also, the inhibition at 250 µg/mL in the test on Candida albicans [3] was found to be 15%; with Cryptococcus neoformans [5] it was 77.5%. Further, the inhibition at 31.25 µg/mL in the test on Candida albicans [4] stood at 9.84%; in the test with Cryptococcus neoformans [13], 7.09%. The inhibition at 15.62 µg/mL is 0% with Candida albicans [6] and 5.52% in the test with Cryptococcus neoformans [8]. Further, the inhibition at 7.81 µg/mL with Candida albicans [9] came to 0%; in the test on Cryptococcus neoformans [10] it was 2.99%. Further, the inhibition at 3.9 µg/mL in the test with Cryptococcus neoformans [11] was 1.65%; in the test on Candida albicans [12], 0%.
`C[C@@H]1[C@H](O)[C@@H](C)/C=C/C=C/C=C/C=C/C=C/C=C/C=C/[C@H](O[C@@H]2O[C@H](C)[C@@H](O)[C@H](N)[C@@H]2O)C[C@@H]2O[C@](O)(C[C@@H](O)C[C@@H](O)[C@H](O)CC[C@@H](O)C[C@@H](O)CC(=O)O[C@H]1C)C[C@H](O)[C@H]2C(=O)O` [AMPHOTERICIN B]: the MIC in the test with Cryptococcus neoformans [15] was 0.12 µg/mL (≈ 0.13 µM); in the test with Cryptococcus neoformans [16] it was 0.12 µg/mL (≈ 0.13 µM); with Cryptococcus neoformans [17], 0.12 µg/mL (≈ 0.13 µM); in the test on Cryptococcus neoformans [18] it was 0.25 µg/mL (≈ 0.271 µM); in the test on Cryptococcus neoformans [19], 0.25 µg/mL (≈ 0.271 µM); in the test with Cryptococcus neoformans [20], 1 µg/mL (≈ 1.08 µM). The results for the MIC with Cryptococcus neoformans [21] and with Cryptococcus neoformans [22] were 0.25 µg/mL (≈ 0.271 µM) and 1 µg/mL (≈ 1.08 µM), respectively.

The values are drawn from ChEMBL document CHEMBL3407460, “Synthesis of novel thiazole-based 8,9-dihydro-7H-pyrimido[4,5-b][1,4]diazepines as potential antitumor and antifungal agents” (2015).
